Bioassay records as filed in PubChem.
CTSL1 counter: counter-screen for PFM18AAP inhibitors: inhibitors of F. hepatica cathepsin L1; inhibition, % at 5.96 µM; recombinant F. hepatica cathepsin L1, Z-Leu-Arg-MCA fluorescence; 300,000 tested, 0.49% active; AID 1906;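 active means inhibition above the mean of all tested compounds plus 3 SD, set per screening campaign, cut at about 17% in these data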;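 further: 0% = plate median of test compound wells and 100% = 1 µM Z-Phe-Ala-diazomethylketone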
EBNA-1 inhibitor: blocks EBNA-1 binding to DNA; 300,000 tested, 0.34% active; EBNA-1 DNA binding, fluorescence polarization; AID 1950; inhibition, % at 14.8 µM; in the data active means inhibition above about 28%
ZTA counter: blocks Epstein-Barr virus ZTA, an EBNA-1 counter-screen. ZTA-DNA binding, fluorescence polarization. P03206. inhibition, % at 11 µM. 320,000 tested, 0.15% active; in the data active means inhibition above about 33%
Target sequence (P03206 whole entry, looked up): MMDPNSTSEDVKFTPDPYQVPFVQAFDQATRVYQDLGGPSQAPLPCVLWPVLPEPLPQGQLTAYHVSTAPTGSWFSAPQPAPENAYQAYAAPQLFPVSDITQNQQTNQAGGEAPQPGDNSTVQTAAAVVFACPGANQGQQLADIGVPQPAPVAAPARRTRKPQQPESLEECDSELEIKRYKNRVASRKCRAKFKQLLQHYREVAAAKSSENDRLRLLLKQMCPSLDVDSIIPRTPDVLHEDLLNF
HCV NS3 hel inh: blocks Hepatitis C virus NS3 helicase unwinding. NS3 helicase DNA unwinding, Cy5 molecular beacon fluorescence. inhibition, % at 10.9 µM. 290,000 tested, 0.56% active. AID 1800;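 active means inhibition above the mean of all tested compounds plus 3 SD, set per campaign, cut at about 35% in these data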;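 further: 0% = DMSO wells and 100% = thioflavine S control wells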
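assay system = NS3 helicase fragment of HCV | buffer or medium = MOPS pH 6.5, MgCl2, DTT, Tween20, BSA | timing = 60 min unwinding reaction at 25 °C after ATP addition | signal = Cy5 beacon fluorescence read at start and 1 h | read-out basis = % inhibition of unwinding | control set = low DMSO, high thioflavine S at 110 µM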
NS3 hel confirm: confirmation of Hepatitis C virus NS3 helicase inhibitors. inhibition, % at 10.9 µM. NS3 helicase DNA unwinding, Cy5 molecular beacon fluorescence. 1,600 tested, 31% active. shares compounds with HCV NS3 hel inh;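 active means inhibition above the mean of all tested compounds plus 3 SD, cutoff set per campaign, cut at about 36% in these data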
DNA FID counter: displaces DNA intercalator in HCV helicase counter-screen; shares compounds with HCV NS3 hel inh; inhibition, % at 7.9 µM; DNA fluorescent intercalator displacement, fluorescence; 1,600 tested, 4% active; AID 1945; in the data active means inhibition above about 37%;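 further: 0% = vehicle and 100% = reference compound; higher means more displacement of ethidium bromide from the DNA hairpin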
DNA FID DR: displaces fluorescent intercalator from DNA, HCV helicase counter-screen; 120 tested, under 10 active; fluorescent intercalator displacement from DNA, fluorescence; AID 2172; shares compounds with HCV NS3 hel inh; IC50, µM; call rule not given here
* = called active by the depositor; i = inactive; . = not tested or not shown. In the library only some 1.4% were active in any assay of this set; here they are far more common.

SMILES	CTSL1 counter	EBNA-1 inhibitor	ZTA counter	HCV NS3 hel inh	NS3 hel confirm	DNA FID counter	others
C=CCN1C(=O)NC(=O)/C(=C\c2ccc(-c3ccccc3[N+](=O)[O-])o2)C1=O	4	4	2	8	.	.
COc1cccc(N2C(=O)/C(=C/c3ccc(C)o3)C(=O)NC2=S)c1	0	-6	-8	36*	59*	-14
COc1ccc(C(=O)N2CCC3(CC2)OCCO3)cc1	-4	-6	-2	0	.	.
C[C@@H]1O[C@@H](O[C@@H]2C=C3CCC4C(CC[C@]5(C)[C@@H](c6ccc(=O)oc6)CC[C@]45O)[C@@]3(C)CC2)[C@H](O)[C@H](O)[C@H]1O (some centres undefined)	25*	-5	-9	.	.	.
O=C1NC(=S)N(Cc2ccco2)C(=O)/C1=C\c1cccs1	.	.	.	52*	77*	21
O=C1NC(=O)N(Cc2ccco2)C(=O)/C1=C\c1cccn1CCOc1ccc(Cl)cc1	6	-1	16	44*	25	-5
Cc1ccc2c(c1)c(=O)c1c3n2CCN(CC#N)C3CC1 (centres undefined)	-1	-2	6	3	.	.
CCn1c(O)c(C=Nc2ccc(N3CCOCC3)c(Br)c2)c(=O)n(CC)c1=S	-3	-10	-1	0	.	.
CN(C)c1ccc(/C=C/C=C/c2sc3ccccc3[n+]2C)cc1	0	32*	45*	30	.	.
CC(C)Oc1ccc(CC2(CCc3ccncc3)C(=O)NC(=O)NC2=O)cc1	-6	1	1	0	.	.
CC(=Nc1ccccc1N)c1c(O)n(C)c(=O)n(C)c1=O	0	1	7	3	.	.
CC(C)[C@@]1(NC(=O)[C@@H]2C=C3c4cccc5[nH]cc(c45)C[C@H]3N(C)C2)O[C@@]2(O)[C@@H]3CCCN3C(=O)[C@H](Cc3ccccc3)N2C1=O	.	.	.	4	.	.
S=C(c1ccc(Cl)cc1)N1CCOCC1	2	8	4	-10	.	.
CCOc1ccc(C2(C#N)CC[N+](C)(C)CC2)cc1	-1	-6	-4	-5	.	.
CCOC(=O)C(NC(=O)CCl)(Nc1ccc(C(O)(C(=O)OCC)C(F)(F)F)cc1)C(F)(F)F (centres undefined)	35*	3	-2	-5	.	.
Cc1cc(/C=C2/C(=O)NC(=O)N(Cc3ccco3)C2=O)c(C)n1-c1ccccc1	-3	0	2	50*	7	-29
CC[n+]1c(/C=C/N(C)c2ccccc2)sc2ccc(Cl)cc21	6	-4	7	-3	.	.
O=C(c1ccccc1)c1cn(CC(=O)N2CCOCC2)c2ccccc12	1	9	16	57*	-7	3
COc1ccc(N2CCN(Cc3nc4ccccc4[nH]3)CC2)cc1	17*	-9	-14	38*	-11	-2
O=C(N/N=C/c1c(O)n(CCc2ccc(F)cc2)c(=O)[nH]c1=O)c1ccncc1	0	-1	22	38*	-6	-13
Cc1ccc(S(=O)(=O)NCCC(=O)Nc2ccc(Cl)cc2C(=O)c2ccccc2)cc1	0	-10	-3	-7	.	.
COc1ccc(N2C(=O)NC(=O)/C(=C/c3ccc([N+](=O)[O-])s3)C2=O)cc1	-1	6	25	39*	50*	0	DNA FID DR=i
COC(=O)C(O)(c1c(C)[nH]n(-c2ccccc2)c1=O)C(F)(F)F (centres undefined)	20*	-7	0	-1	.	.
CCCCn1c(O)c(C(C)=Nc2ccc(C(=O)O)cc2)c(=O)[nH]c1=O	-2	12	5	14	.	.
CC(C)[C@@]1(NC(=O)[C@@H]2C[C@@H]3c4cccc5[nH]cc(c45)C[C@H]3N(C)C2)O[C@@]2(O)[C@@H]3CCCN3C(=O)[C@H](Cc3ccccc3)N2C1=O	1	3	-8	-75	.	.
Cc1ccc(S(=O)(=O)N2CC2(C)CCl)cc1 (centres undefined)	20*	-4	2	2	.	.
CCN(CC)c1ccc(N=Cc2c(O)n(-c3ccccc3C)c(=O)[nH]c2=O)cc1	-3	-7	32	34	.	.
O=C(COc1ccccc1)N1CCN(CC2CC=CCC2)CC1 (centres undefined)	2	-12	-7	-4	.	.
CN(C)C(=O)Oc1ccc(OCc2n(C)c3ccccc3[n+]2C)cc1	4	-8	1	4	.	.
